Most compounds without a hit are left out; they make up all but 9.6% or so of the library.
PTEN del growth: growth suppression of PTEN-null HCT116, primary screen, cell-based, CellTiter-Glo | hit rate 1.2% among 140,000 | HCT116 PTEN-null viability, 60 h; stronger effect = lower value | AID 827, 2007 | viability, % at 10 µM;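 active = viability at or below a set limit, 4 SD under the median of all tested compounds, cut at about 3.7% in these data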;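 also: PTEN knockout HCT116 line with beta catenin targeted HCT116 as companion control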
TNAP inh noacc: human TNAP enzyme inhibitors, primary screen, biochemical, luminescent, no phosphate acceptor, uHTS; Alkaline phosphatase, tissue-nonspecific isozyme (Homo sapiens), P05186; purified TNAP, CDP-star luminescence, 30 min; inhibition, % at 20 µM; hit rate 0.26% among 200,000; AID 1012, 2008;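 active = tissue-nonspecific alkaline phosphatase inhibition above about 50% at 20 µM in the single-dose screen, limit read from the data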;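 also: 0% = DMSO negative control and 100% = EDTA positive control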
Target sequence (P05186 whole entry, looked up): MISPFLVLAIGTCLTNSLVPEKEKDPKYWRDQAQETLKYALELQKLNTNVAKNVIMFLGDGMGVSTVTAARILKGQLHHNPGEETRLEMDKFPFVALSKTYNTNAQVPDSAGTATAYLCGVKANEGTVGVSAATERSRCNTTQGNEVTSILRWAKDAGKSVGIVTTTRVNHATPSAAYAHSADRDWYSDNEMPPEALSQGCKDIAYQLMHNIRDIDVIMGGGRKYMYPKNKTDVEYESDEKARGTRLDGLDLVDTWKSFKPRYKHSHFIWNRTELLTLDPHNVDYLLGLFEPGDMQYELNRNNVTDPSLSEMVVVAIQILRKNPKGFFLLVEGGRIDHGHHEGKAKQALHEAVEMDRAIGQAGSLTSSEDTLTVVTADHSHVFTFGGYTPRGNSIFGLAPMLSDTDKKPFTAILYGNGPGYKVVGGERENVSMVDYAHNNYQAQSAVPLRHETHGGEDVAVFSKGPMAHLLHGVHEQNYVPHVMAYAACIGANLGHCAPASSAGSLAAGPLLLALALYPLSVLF
TNAP inh hiacc: human TNAP enzyme inhibitors, primary screen, biochemical, luminescent, high phosphate acceptor level, uHTS. inhibition, % at 20 µM. purified TNAP, CDP-star luminescence, 1 M DEA. AID 1135, 2008. hit rate 0.03% among 200,000;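 active = over 50% inhibition of tissue-nonspecific alkaline phosphatase at 20 µM in the single-dose screen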;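 also: plate controls were DMSO wells for no effect and EDTA-quenched wells as full inhibition for full effect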
Lmaj promast: Leishmania major promastigote growth inhibition, primary screen. inhibition, % at 10 µM. Leishmania major promastigotes, resazurin fluorescence viability. hit rate 9% among 200,000. AID 1063, 2008; in the data active = inhibition above about 50%;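 also: promastigotes grown with compound for 44 hours at 28 °C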
TNAP act hiacc: TNAP activators at high phosphate acceptor level, primary screen, biochemical, luminescence, uHTS; activation factor at 20 µM; 200,000 tested, under 10 active; purified TNAP, CDP-star luminescence, 1 M DEA, 30 min; stronger effect = higher value; 0 = EDTA background, 1 = DMSO-only activity; Alkaline phosphatase, tissue-nonspecific isozyme (Homo sapiens), P05186; AID 1136, 2008;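 active = activation factor at least 2 at 20 µM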
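Assay system: human TNAP; Input: enzyme diluted 1/800 final; Reagent: CDP-star luminogenic substrate at 100 µM final; Timing: 30 min, room temperature; Signal: luminescence; Evaluation: TNAP activation factor scaled between EDTA and DMSO control wells.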
HCT116 bCat-KO: primary screen for growth suppressors in beta-catenin knockout HCT116 cells (colon tumor, human); HCT116 beta-catenin knockout viability, CellTiter-Glo, 60 h; stronger effect = lower value; viability, % at 10 µM; hit rate 1.5% among 140,000; AID 818, 2007;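 active = viability at or under a set limit, the compound median less 4 SD, cut at about 6% in these data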;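 also: 0% = Hyamine 1622 control at 20 µM and 100% = untreated cell control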
* marks the source's active call; other numbers are inactive results.

For CCCCC(=O)NC(c1ccco1)c1c(O)ccc2ccccc12 (stereo unspecified) the results were PTEN del growth 91, TNAP inh noacc -14, TNAP inh hiacc -10, Lmaj promast 67*, TNAP act hiacc 1.1 and HCT116 bCat-KO 87.
`COC(=O)c1c(NC(=O)CSc2nnc(-c3ccco3)n2Cc2ccccc2)sc(C)c1C` gave PTEN del growth 80, TNAP inh noacc -22, TNAP inh hiacc -9, Lmaj promast 65*, TNAP act hiacc 1.1 and HCT116 bCat-KO 85.
COc1ccc(OC)c(-c2cc(C(=O)NCc3ccc(Cl)cc3)no2)c1 was read as TNAP inh noacc -6, TNAP inh hiacc -5, Lmaj promast -3 and TNAP act hiacc 1.1.
`O=[N+]([O-])c1cc(S(=O)(=O)Nc2ccccc2)ccc1N1CCN(c2ccc(O)cc2)CC1` gave PTEN del growth 81, TNAP inh noacc 1, TNAP inh hiacc 1, Lmaj promast 79*, TNAP act hiacc 1 and HCT116 bCat-KO 82.
CCOc1ccc(Nc2nc(Nc3ccc(O)cc3)nc(C)c2[N+](=O)[O-])cc1 was read as TNAP inh noacc -1, TNAP inh hiacc 1, Lmaj promast 14 and TNAP act hiacc 1.
Screening Cc1cccc(OCC(O)CN2C(C)(C)CC(O)CC2(C)C)c1 (stereo unspecified) returned PTEN del growth 94, TNAP inh noacc -7, TNAP inh hiacc -4, Lmaj promast -3, TNAP act hiacc 1 and HCT116 bCat-KO 92.
`O=[N+]([O-])c1ccc(O)c2cccnc12` gave TNAP inh noacc 11, TNAP inh hiacc 20, Lmaj promast 4 and TNAP act hiacc 0.8.
Screening COc1ccc(Nc2nc(N3CCN(C)CC3)nc3ccccc23)c(OC)c1 returned TNAP inh noacc -10, TNAP inh hiacc -4, Lmaj promast 44 and TNAP act hiacc 1.
CCN(CC)c1ccc(/C=C2\CCC(/C=C(\C#N)C(=O)Nc3ccccc3F)=C2N2CCOCC2)cc1 was read as PTEN del growth 63, TNAP inh noacc 53*, TNAP inh hiacc 47, Lmaj promast 2, TNAP act hiacc 0.5 and HCT116 bCat-KO 59.
Screening Cc1cc(C)c(C(=O)CSc2n[nH]c(-c3ccncc3)n2)c(C)c1 returned TNAP inh noacc 3, TNAP inh hiacc -1, Lmaj promast 97* and TNAP act hiacc 1.
Cc1ccc(S(=O)(=O)N2CCN(C(=O)N(C)C)CC2)cc1 was read as TNAP inh noacc -8, TNAP inh hiacc -4, Lmaj promast -5 and TNAP act hiacc 1.
`C=CCNc1nc(Nc2ccc([N+](=O)[O-])cc2)nc(N2CCCC2)n1` gave TNAP inh noacc -1, TNAP inh hiacc -4, Lmaj promast 81* and TNAP act hiacc 1.
`Cn1nnc2cc(C(=O)Nc3ccc4ccccc4c3)ccc21` gave TNAP inh noacc -11, TNAP inh hiacc -5, Lmaj promast -7 and TNAP act hiacc 1.1.
`CC(C)Oc1ccc(CNCCC2(C(C)C)CCOC(C)(C)C2)cc1` (stereo unspecified) gave PTEN del growth 80, TNAP inh noacc -20, TNAP inh hiacc -6, Lmaj promast 95*, TNAP act hiacc 1.1 and HCT116 bCat-KO 85.
For Nc1ccccc1Nc1ccncc1[N+](=O)[O-] the results were PTEN del growth 96, TNAP inh noacc -8, TNAP inh hiacc -4, Lmaj promast -7, TNAP act hiacc 1 and HCT116 bCat-KO 93.
Screening Cc1cccc2sc(NNC(=O)c3ccc(S(=O)(=O)N4CC(C)CC(C)C4)cc3)nc12 (stereo unspecified) returned PTEN del growth 1.9*, TNAP inh noacc -2, TNAP inh hiacc 1, Lmaj promast 99*, TNAP act hiacc 1 and HCT116 bCat-KO 2.2*.
`CN(C(=O)c1c(Br)cnn1C)C12CC3CC(CC(C3)C1)C2` gave PTEN del growth 83, TNAP inh noacc -16, TNAP inh hiacc 0, Lmaj promast 8, TNAP act hiacc 1 and HCT116 bCat-KO 88.
Screening COc1cccc(OCC(O)CN2CC(C)CC(C)C2)c1 (stereo unspecified) returned PTEN del growth 98, TNAP inh noacc -4, TNAP inh hiacc -2, Lmaj promast 88*, TNAP act hiacc 1 and HCT116 bCat-KO 86.
For N[C@@H](Cc1ccc(O)cc1)c1nnc([C@H](CC(=O)O)NC(=O)C2CCNCC2)o1 the results were TNAP inh noacc 5, TNAP inh hiacc -2, Lmaj promast 2 and TNAP act hiacc 1.
Screening Cc1ccc(SCc2cn3cccnc3n2)cc1 returned PTEN del growth 97, TNAP inh noacc -3, TNAP inh hiacc -3, Lmaj promast -8, TNAP act hiacc 1 and HCT116 bCat-KO 105.
`CCOC(=O)N1CCN(C(=S)Nc2ccc(C)cc2)CC1` gave PTEN del growth 95, TNAP inh noacc -9, TNAP inh hiacc -6, Lmaj promast -8, TNAP act hiacc 1.1 and HCT116 bCat-KO 93.
For CN1CCN(C2=C(Cl)C(=O)N(Cc3ccccc3)C2=O)CC1 the results were PTEN del growth 76, TNAP inh noacc -3, TNAP inh hiacc -4, Lmaj promast 96*, TNAP act hiacc 1 and HCT116 bCat-KO 76.
Screening Cc1ccc(NC(=S)NCCC(c2ccccc2)c2ccccc2)c(C)c1 returned PTEN del growth 40, TNAP inh noacc -66, TNAP inh hiacc -22, Lmaj promast 66*, TNAP act hiacc 1.2 and HCT116 bCat-KO 40.
Cc1[nH]c2ccccc2c1C(C[N+](=O)[O-])c1cccc(O)c1 (stereo unspecified) was read as TNAP inh noacc -9, TNAP inh hiacc 2, Lmaj promast 14 and TNAP act hiacc 1.
`CCOC(=O)Cn1c(=O)oc2cc(S(=O)(=O)NC(C)c3ccccc3)ccc21` (stereo unspecified) gave PTEN del growth 87, TNAP inh noacc 1, TNAP inh hiacc -6, Lmaj promast -4, TNAP act hiacc 1.1 and HCT116 bCat-KO 90.
CCOc1ccc(C(=O)NCC(c2cccs2)N(C)C)cc1OCC (stereo unspecified) was read as PTEN del growth 91, TNAP inh noacc -16, TNAP inh hiacc 1, Lmaj promast 2, TNAP act hiacc 1 and HCT116 bCat-KO 91.
For CC1CCN(CCC(=O)Nc2ccc3c(c2)CCC3)CC1 the results were PTEN del growth 87, TNAP inh noacc -3, TNAP inh hiacc 0, Lmaj promast 84*, TNAP act hiacc 1 and HCT116 bCat-KO 88.
CN1/C(=C\C(=O)COC(=O)c2ccc(O)c(O)c2)C(C)(C)c2ccccc21 was read as TNAP inh noacc 24, TNAP inh hiacc 8, Lmaj promast 8 and TNAP act hiacc 0.9.
Screening Cc1cc(C)n(C(=O)c2c([N+](=O)[O-])cnn2C)n1 returned PTEN del growth 95, TNAP inh noacc -7, TNAP inh hiacc 0, Lmaj promast -4, TNAP act hiacc 1 and HCT116 bCat-KO 90.

High-throughput results as filed in PubChem BioAssay.
